Usually pIC50 stands for −log10 of the IC50, conventionally taken in molar units.

SMILES strings stand for the structures. pIC50: −log10 of the molar value. Activity calls are given as the source filed them. No cut-off for these calls is given here.

The results in this text go back to ChEMBL document CHEMBL3232843, “Novel pyrrolidine diketopiperazines selectively inhibit melanoma cells via induction of late-onset apoptosis” (J Med Chem, 2014).

The test system of experiment [1] is M14. In words: Induction of apoptosis human M14 cells assessed as caspase activity after 4 to 24 hrs using DEVD peptide as substrate by ApoTox-Glo triplex assay. It counts as functional, cell-based. A digest of the protocol:
(§1)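 M14 cells, 1250 per well, in serum-free DMEM, settled 4 h, then given 1:3 serial dilutions. Ionomycin, terfenadine and panobinostat were the controls. Incubated 4, 24, 48 or 72 h at 37 °C. A reagent containing 400 µM GF-AFC (live-cell protease, ex 400/em 505 nm) and 400 µM bis-AAF-R110 (dead-cell protease, ex 485/em 520 nm) was applied for 30 min at 37 °C. Caspase-Glo 3/7 (DEVD) luminescence was then read after 30 min at room temperature.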

In experiment [2] the test system is M14. Nature of the experiment: Cytotoxicity against human M14 cells assessed as cell viability after 4 hrs using bis-AAF-R110 as substrate by ApoTox-Glo triplex assay. It counts as functional, cell-based. The method, boiled down:
as §1

Experiment [3] has as its system M14. Nature of the experiment: Cytotoxicity against human M14 cells assessed as cell viability after 4 hrs using GF-AFC as substrate by ApoTox-Glo triplex assay. The experiment is classed as functional, cell-based. The method, boiled down:
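M14 #5 cells, 1250 per well in serum-free DMEM, pre-incubated 4 h at 37 °C, 5% CO2. Compounds added as 1:3 serial dilutions; incubated 4, 24, 48 and 72 h. Per time point, a reagent containing 400 µM GF-AFC (live-cell protease) and 400 µM bis-AAF-R110 (dead-cell protease) was added for 30 min at 37 °C, then fluorescence was read. Caspase-Glo 3/7 was added next, 30 min at room temperature, then luminescence.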

Experiment [4] relates to SK-MEL-28. Nature of the experiment: Cytotoxicity against human SK-MEL-28 cells expressing B-raf V600E mutant after 48 hrs by hexosaminidase assay. It counts as functional, cell-based. A digest of the protocol:
(§2)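 SK-MEL-28 or B16/F10 cells plated in 96-well plates, grown overnight, then treated with 0–50 µM compound for 48 h. Cells washed with PBS, given hexosaminidase substrate for 30 min at 37 °C, then developer. Absorbance read at 405 nm. Percent viability = treated/control absorbance × 100.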

Experiment [5] concerns M14. Nature of the experiment: Cytotoxicity against human M14 cells assessed as cell viability at 100 uM after 4 hrs by CellTiter-Glo luminescence assay. The experiment is classed as functional, cell-based. The method, boiled down:
(§3)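 M14 cells, 1250 per well, in serum-free DMEM. Compounds given in 10-point 1:3 dilution series starting at 100 µM; controls were gefitinib, doxorubicin and ionomycin. Incubated at 37 °C, 5% CO2. CellTiter-Glo luminescence read at 4, 24, 48 and 72 h. Viability normalized to media-only wells and 1% DMSO-treated wells.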
In general terms: Cellular ATP, detected with luciferase, serves as a proxy for viable cell number.

Experiment [6] deals with Histone deacetylase 2 (Homo sapiens) (UniProt Q92769). Nature of the experiment: Inhibition of HDAC2 (unknown origin) up to 100 uM.
Chain of Histone deacetylase 2 (Homo sapiens) (Q92769 whole entry): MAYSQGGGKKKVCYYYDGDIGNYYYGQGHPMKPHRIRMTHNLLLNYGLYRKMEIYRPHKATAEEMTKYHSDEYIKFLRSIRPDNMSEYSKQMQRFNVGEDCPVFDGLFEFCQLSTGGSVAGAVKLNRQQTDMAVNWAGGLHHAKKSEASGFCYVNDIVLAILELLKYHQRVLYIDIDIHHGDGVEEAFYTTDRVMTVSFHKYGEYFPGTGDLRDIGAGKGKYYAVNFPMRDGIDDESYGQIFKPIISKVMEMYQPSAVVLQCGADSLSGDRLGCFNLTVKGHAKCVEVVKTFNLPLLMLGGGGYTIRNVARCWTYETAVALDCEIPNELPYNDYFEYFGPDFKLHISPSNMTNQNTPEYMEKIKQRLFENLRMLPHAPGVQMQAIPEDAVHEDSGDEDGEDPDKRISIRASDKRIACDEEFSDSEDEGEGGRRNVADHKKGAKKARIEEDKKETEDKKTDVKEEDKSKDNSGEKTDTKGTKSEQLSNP
Experiment [7] has as its system M14. In words: Cytotoxicity against human M14 cells assessed as cell viability at 100 uM after 24 hrs by CellTiter-Glo luminescence assay. It counts as functional, cell-based. A digest of the protocol:
as §3

Experiment [8] has as its system M14. Nature of the experiment: Cytotoxicity against human M14 cells assessed as cell viability at 100 uM after 48 hrs by CellTiter-Glo luminescence assay. The experiment is classed as functional, cell-based. A digest of the protocol:
as §3

Experiment [9] deals with T1, Protein deacetylase HDAC6 (Homo sapiens) (UniProt Q9UBN7).
T1 sequence (whole entry): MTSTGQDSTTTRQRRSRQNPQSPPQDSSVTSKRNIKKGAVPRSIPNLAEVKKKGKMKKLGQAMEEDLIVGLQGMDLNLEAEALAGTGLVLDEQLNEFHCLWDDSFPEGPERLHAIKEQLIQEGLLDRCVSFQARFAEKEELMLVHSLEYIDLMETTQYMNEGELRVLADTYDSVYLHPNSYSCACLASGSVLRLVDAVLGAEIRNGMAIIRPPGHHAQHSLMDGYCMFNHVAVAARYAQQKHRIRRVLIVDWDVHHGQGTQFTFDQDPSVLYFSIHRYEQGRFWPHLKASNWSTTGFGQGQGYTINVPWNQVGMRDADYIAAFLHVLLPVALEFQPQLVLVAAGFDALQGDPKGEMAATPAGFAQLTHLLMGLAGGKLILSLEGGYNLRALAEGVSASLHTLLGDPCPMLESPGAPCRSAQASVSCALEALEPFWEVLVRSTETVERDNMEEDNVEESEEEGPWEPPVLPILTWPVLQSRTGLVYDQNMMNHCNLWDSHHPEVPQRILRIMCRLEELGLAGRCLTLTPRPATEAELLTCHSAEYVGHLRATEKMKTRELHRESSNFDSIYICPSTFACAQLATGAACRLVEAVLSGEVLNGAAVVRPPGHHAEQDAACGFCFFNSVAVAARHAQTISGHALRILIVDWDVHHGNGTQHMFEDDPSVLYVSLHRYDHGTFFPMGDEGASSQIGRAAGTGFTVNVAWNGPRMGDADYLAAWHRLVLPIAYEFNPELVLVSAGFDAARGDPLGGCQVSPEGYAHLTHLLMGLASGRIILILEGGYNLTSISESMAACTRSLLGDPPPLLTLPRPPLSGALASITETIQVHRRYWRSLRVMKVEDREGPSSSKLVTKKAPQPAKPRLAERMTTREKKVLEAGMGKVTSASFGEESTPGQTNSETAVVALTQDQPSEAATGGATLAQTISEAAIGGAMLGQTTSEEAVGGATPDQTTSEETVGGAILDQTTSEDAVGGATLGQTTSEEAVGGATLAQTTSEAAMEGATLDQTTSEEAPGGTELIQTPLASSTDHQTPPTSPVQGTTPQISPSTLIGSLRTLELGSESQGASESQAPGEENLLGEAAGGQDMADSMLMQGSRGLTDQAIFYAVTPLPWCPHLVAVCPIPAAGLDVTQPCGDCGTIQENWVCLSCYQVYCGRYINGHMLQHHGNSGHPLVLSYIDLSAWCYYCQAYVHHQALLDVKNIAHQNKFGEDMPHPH
In words: Inhibition of HDAC6 (unknown origin) up to 100 uM.

For experiment [10], the system named is M14. Nature of the experiment: Cytotoxicity against human M14 cells after 72 hrs by CellTiter-Glo luminescence assay. The experiment is classed as functional, cell-based. The method, boiled down:
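1250 cells per well in serum-free medium (F12 for CHO-K1 and A549, DMEM for M14). Compounds given as 10-point 1:3 serial dilutions from a 300 µM stock, plus a gefitinib control. Incubated 72 h at 37 °C, 5% CO2. CellTiter-Glo added for 15 min at room temperature, then luminescence read. Viability normalized to media-only wells (0%) and 1% DMSO wells (100%). Run in triplicate.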

Experiment [11] addresses Histone deacetylase 1 (Homo sapiens) (UniProt Q13547). In words: Inhibition of HDAC1 (unknown origin) up to 100 uM.
The nature of experiment [12]: (§4) Cytotoxicity against mouse B16F10 cells expressing p53 mutant after 48 hrs by hexosaminidase assay. It counts as functional, cell-based. Conditions: B16-F10, 48 h. The method, boiled down:
as §2

A further experiment deals with B16-F10. The experiment is described as §4. It counts as functional, cell-based. The method, boiled down: as §2
A short description of experiment [13]: Cytotoxicity against human M263 cells expressing B-raf V600E mutant. The experiment is classed as functional, cell-based.
Experiment [14] deals with M14. In words: Cytotoxicity against human M14 cells expressing […] mutant. It counts as functional, cell-based.
The nature of experiment [15]: Cytotoxicity against human M249 cells expressing B-raf V600E mutant. It counts as functional, cell-based.
A short description of experiment [16]: Cytotoxicity against human M238 cells expressing B-raf V600E mutant. The experiment is classed as functional, cell-based.
The nature of experiment [17]: Cytotoxicity against human M262 cells expressing B-raf V600E mutant. The experiment is classed as functional, cell-based.
In experiment [18] the test system is SK-MEL-28. Nature of the experiment: Cytotoxicity against human SK-MEL-28 cells expressing B-raf V600E mutant. The experiment is classed as functional, cell-based.
The nature of experiment [19]: Cytotoxicity against human M321 cells expressing B-raf V600E mutant. The experiment is classed as functional, cell-based.
Experiment [20] can be described thus: Cytotoxicity against human M229 cells expressing B-raf V600E mutant. It counts as functional, cell-based.

Chain of Histone deacetylase 1 (Homo sapiens) (Q13547 whole entry): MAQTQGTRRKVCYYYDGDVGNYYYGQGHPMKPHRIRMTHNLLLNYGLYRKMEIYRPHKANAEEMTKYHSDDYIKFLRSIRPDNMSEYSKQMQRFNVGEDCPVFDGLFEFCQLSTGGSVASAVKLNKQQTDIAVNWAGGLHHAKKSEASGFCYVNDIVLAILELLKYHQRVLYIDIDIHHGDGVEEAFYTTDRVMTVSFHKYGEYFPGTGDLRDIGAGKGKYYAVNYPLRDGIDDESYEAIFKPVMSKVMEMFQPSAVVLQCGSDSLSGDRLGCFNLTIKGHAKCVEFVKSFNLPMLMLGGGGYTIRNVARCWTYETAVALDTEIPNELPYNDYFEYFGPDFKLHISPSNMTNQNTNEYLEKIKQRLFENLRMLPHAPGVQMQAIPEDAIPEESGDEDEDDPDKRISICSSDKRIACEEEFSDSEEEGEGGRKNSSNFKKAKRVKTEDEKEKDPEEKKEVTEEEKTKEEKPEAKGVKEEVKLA

As to `CC(C)(C)c1ccc(C(O)CCCN2CCC(C(O)(c3ccccc3)c3ccccc3)CC2)cc1` (configuration not stated), the result in the experiment with M14 [1], in the experiment on M14 [2] and with M14 [3] was Active.

Take `O=C1NC[C@H](Cc2ccccc2)N(C[C@@H]2CCCN2C[C@H](Cc2ccccc2)N2C[C@H](Cc3ccc(O)cc3)N(CCC34CC5CC(CC(C5)C3)C4)C(=O)C2=O)C1=O`: the inhibition entry in the experiment with SK-MEL-28 [4], in the experiment on M14 [10] and in the experiment with B16-F10 was “Dose-dependent effect” each time. In addition, the outcome with M14 [5] was inactive. Further, the inhibition result in [6], in experiment [9] and in experiment [11] was “inactive” throughout. In addition, the outcome with M14 [7] and with M14 [8] was Active. For the same compound, the pIC50 with M14 [10] (M14, 72 h) is 6.12; in experiment [12], 5.94.

On to `CCCS(=O)(=O)Nc1ccc(F)c(C(=O)c2c[nH]c3ncc(-c4ccc(Cl)cc4)cc23)c1F` [VEMURAFENIB], for which the pIC50 in [13] is 7.00; in the experiment with M14 [14], 6.82; in experiment [15] it was 7.00; in [16], 7.00; in experiment [17] it was 7.00; in the experiment with SK-MEL-28 [18] it was 7.00. The pIC50 in [19] and in experiment [20] was 7.00 each time.
